ChEMBL document CHEMBL1944532, “Synthesis and evaluation of anticancer activity of some novel 6-aryl-2-(p-sulfamylphenyl)-pyridazin-3(2H)-ones” (Eur J Med Chem, 2012)
Calls of active or inactive are those of the source. No cut-off for these calls is given here.

Columns and labels:
A549 = assay: Cytotoxicity against human A549/ATCC cells after 48 hrs by SRB assay; type: functional; conditions: A549, 48 h
Outline: (§1)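 NCI ~60-line panel in RPMI-1640 with 5% fetal calf serum and 2 mM L-glutamine, pre-incubated 24 h. Compound in DMSO tested at five 10-fold concentrations (10^-4 to 10^-8 M) with 48 h continuous exposure. Growth measured by sulforhodamine B protein assay. GI50 (50% net growth inhibition), TGI (total inhibition) and LC50 (50% net cell death) derived from dose-response.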

SK-OV-3 = assay: Cytotoxicity against human SKOV3 cells assessed as cell growth at 10 uM after 48 hrs by SRB assay; type: functional; conditions: SK-OV-3, 48 h, read-out: Activity
Outline: (§2)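 NCI primary one-dose screen at 10^-5 M against the full panel of about 60 human tumour cell lines, run to the NCI Drug Evaluation Branch protocol.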

A498 = assay: Cytotoxicity against human A498 cells assessed as cell growth at 10 uM after 48 hrs by SRB assay; type: functional; conditions: A498, 48 h, read-out: Activity
Outline: (§3)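 NCI primary single-dose screen at 10^-5 M against the ~60 human tumour cell line panel. Cells grown in RPMI-1640 with 5% fetal calf serum and 2 mM L-glutamine and pre-incubated 24 h before compound addition. Compound added from DMSO solution with 48 h exposure. Growth read by sulforhodamine B protein staining.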

MOLT-4 = assay: Cytotoxicity against human MOLT4 cells after 48 hrs by SRB assay; type: functional; conditions: MOLT-4, 48 h
Outline: (§4)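 NCI five-dose screen on the ~60-line human tumor panel. Cells grown in RPMI-1640 with 5% fetal calf serum and 2 mM L-glutamine, seeded at line-dependent density and preincubated 24 h. Compound added from DMSO at 10-fold dilutions from 10^-4 to 10^-8 M, continuous exposure 48 h. Growth read by sulforhodamine B protein stain. GI50, TGI and LC50 derived per line.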

SF-268 = assay: Cytotoxicity against human SF268 cells assessed as cell growth at 10 uM after 48 hrs by SRB assay; type: functional; conditions: SF-268, 48 h, read-out: Activity
Outline: (§5)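 NCI primary single-dose screen at 10^-5 M against the full panel of about 60 human tumor cell lines. Cells were in RPMI-1640 with 5% fetal calf serum and 2 mM L-glutamine and preincubated 24 h. Compound was given in DMSO with 48 h exposure. Growth was estimated by sulforhodamine B protein assay.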

MDA-MB-231 = assay: Cytotoxicity against human MDA-MB-231 cells assessed as cell growth at 10 uM after 48 hrs by SRB assay; type: functional; conditions: MDA-MB-231, 48 h, read-out: Activity; outline: as §5
NCI-H460 = assay: Cytotoxicity against human NCI-H460 cells assessed as cell growth at 10 uM after 48 hrs by SRB assay; type: functional; conditions: NCI-H460, 48 h, read-out: Activity; outline: as §5
NCI-H522 = assay: Cytotoxicity against human NCI-H522 cells after 48 hrs by SRB assay; type: functional; conditions: NCI-H522, 48 h; outline: as §4
HCC 2998 = assay: Cytotoxicity against human HCC2998 cells assessed as cell growth at 10 uM after 48 hrs by SRB assay; type: functional; conditions: HCC 2998, 48 h, read-out: Activity; outline: as §3
ACHN = assay: Cytotoxicity against human ACHN cells after 48 hrs by SRB assay; type: functional; outline: as §1
SK-MEL-5 = assay: Cytotoxicity against human SK-MEL-5 cells assessed as cell growth at 10 uM after 48 hrs by SRB assay; type: functional; conditions: SK-MEL-5, 48 h, read-out: Activity; outline: as §2
PC-3 = assay: Cytotoxicity against human PC3 cells assessed as cell growth at 10 uM after 48 hrs by SRB assay; type: functional; conditions: PC-3, 48 h, read-out: Activity; outline: as §5
HT-29 = assay: Cytotoxicity against human HT-29 cells after 48 hrs by SRB assay; type: functional; conditions: HT-29, 48 h; outline: as §1
UACC-62 = assay: Antitumor activity against human UACC62 cells implanted in mouse dosed qd for 4 days by formazan dye-based hollow fiber assay; type: functional, organism-based
Outline: (§6)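 Cells grown inside polyvinylidene fluoride hollow fibers; each line implanted into both intraperitoneal and subcutaneous compartments in mice. Compound given ip at two doses on a QD x 4 schedule. Fibers then recovered and viable cell mass measured by formazan dye conversion. Scored 2 per dose giving ≥50% reduction in viable cell mass (%T/C 50).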

U-251 = assay: Antitumor activity against human U251 cells implanted in mouse dosed qd for 4 days by formazan dye-based hollow fiber assay; type: functional, organism-based; outline: as §6
DU-145 = assay: Cytotoxicity against human DU145 cells after 48 hrs by SRB assay; type: functional; conditions: DU-145, 48 h; outline: as §1
OVCAR-3 = assay: Cytotoxicity against human OVCAR3 cells assessed as cell growth at 10 uM after 48 hrs by SRB assay; type: functional; conditions: OVCAR-3, 48 h, read-out: Activity; outline: as §5
SF-295 = assay: Antitumor activity against human SF295 cells implanted in mouse dosed qd for 4 days by formazan dye-based hollow fiber assay; type: functional, organism-based; outline: as §6
UO-31 = assay: Cytotoxicity against human UO31 cells assessed as cell growth at 10 uM after 48 hrs by SRB assay; type: functional; conditions: UO-31, 48 h, read-out: Activity; outline: as §2
SK-MEL-28 = assay: Cytotoxicity against human SK-MEL-28 cells assessed as cell growth at 10 uM after 48 hrs by SRB assay; type: functional; conditions: SK-MEL-28, 48 h, read-out: Activity; outline: as §2
OVCAR-4 = assay: Cytotoxicity against human OVCAR4 cells after 48 hrs by SRB assay; type: functional; conditions: OVCAR-4, 48 h; outline: as §4
SK-MEL-2 = assay: Cytotoxicity against human SK-MEL-2 cells after 48 hrs by SRB assay; type: functional; conditions: SK-MEL-2, 48 h; outline: as §4
HL-60(TB) = assay: Cytotoxicity against human HL-60(TB) cells assessed as cell growth at 10 uM after 48 hrs by SRB assay; type: functional; conditions: HL-60, 48 h, read-out: Activity
Outline: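 NCI primary one-dose screen at 10^-5 M against about 60 human tumor cell lines. Cells pre-incubated 24 h, then compound in DMSO added for 48 h. Cell growth read by sulforhodamine B protein assay.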

## CCc1ccc(-c2ccc(=O)n(-c3ccc(S(N)(=O)=O)cc3)n2)cc1
A549
  LC50: > 100 µM
A549; read-out: GI50
  GI50: 2.58 µM
A549; read-out: pGI50 (converted)
  GI50: 2.57 µM
A549; read-out: pTGI
  TGI: > 100 µM
SK-OV-3
  growth at 10 µM: 49.5%
A498
  growth at 10 µM: 40.3%
MOLT-4
  LC50: > 100 µM
MOLT-4; read-out: GI50
  GI50: 0.573 µM
MOLT-4; read-out: pGI50 (converted)
  GI50: 0.575 µM
MOLT-4; read-out: pTGI
  TGI: > 100 µM
SF-268
  growth at 10 µM: 42%
MDA-MB-231
  growth at 10 µM: 66.8%
NCI-H460
  growth at 10 µM: 12.6%
NCI-H522
  LC50: > 100 µM
NCI-H522; read-out: GI50
  GI50: 0.0966 µM
NCI-H522; read-out: pGI50 (converted)
  GI50: 0.0955 µM
NCI-H522; read-out: pTGI (converted)
  TGI: 0.631 µM
HCC 2998
  growth at 10 µM: 53.9%
ACHN
  GI50: 10.5 µM
ACHN; read-out: pLC50 (the source's name) (converted)
  CC50: > 100 µM
ACHN; read-out: pTGI
  TGI: > 100 µM
SK-MEL-5
  growth at 10 µM: 12.9%
PC-3
  growth at 10 µM: 35%
HT-29
  LC50: > 100 µM
HT-29; read-out: GI50
  GI50: 0.436 µM
HT-29; read-out: pGI50 (converted)
  GI50: 0.437 µM
HT-29; read-out: pTGI
  TGI: > 100 µM
UACC-62
  Activity: inactive
U-251
  Activity: inactive
DU-145
  LC50: > 100 µM
DU-145; read-out: GI50
  GI50: 13.8 µM
DU-145; read-out: pGI50 (converted)
  GI50: 13.8 µM
DU-145; read-out: pTGI
  TGI: > 100 µM
OVCAR-3
  growth at 10 µM: -56.8%
SF-295
  Activity: inactive
UO-31
  growth at 10 µM: 38.4%
SK-MEL-28
  growth at 10 µM: 49.4%
OVCAR-4
  LC50: > 100 µM
OVCAR-4; read-out: GI50
  GI50: > 100 µM
OVCAR-4; read-out: pGI50 (converted)
  GI50: > 100 µM
OVCAR-4; read-out: pTGI
  TGI: > 100 µM
SK-MEL-2
  LC50: > 100 µM
SK-MEL-2; read-out: GI50
  GI50: 10.7 µM
SK-MEL-2; read-out: pGI50 (converted)
  GI50: 10.7 µM
SK-MEL-2; read-out: pTGI (converted)
  TGI: 72.4 µM
HL-60(TB)
  growth at 10 µM: -4.27%
